Consider 15 compounds from PubChem BioAssay.

Active and inactive are the calls of the source.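 Rule for the calls, unless noted: active = viability at or below 10% of carrier control in both of two separate runs; inconclusive = viability at or below 10% in only one of the two runs; inactive = the rest.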 Peptide text beside a SMILES is read from it. * marks the point of attachment. Boc = CC(C)(C)OC(=O)*

A short description of assay [1]: reducers of endogenous Her2 protein level, primary screen, SKBR3 breast tumor cells, AlphaScreen, ATP viability (AID 461;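 active = Her2 level under about 52% in both replicate screens, with viability over 70% of control, limit read from the data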;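 for Her2 level: lower value means less Her2 protein in the cells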;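 for viability: percent of carrier control wells set as 100% viability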). The conditions noted are these: 18-24 h, measured here: SKBR3 viability, ATP luminescence, at 10 µM. (In general: Bead proximity is the source of the signal in Alpha formats.)
The target of assay [2] is Receptor tyrosine-protein kinase erbB-2 (Homo sapiens) (UniProt P04626). Described as above. To be noted: 18-24 h, at 10 µM, stronger effect = lower value.
The nature of assay [3]: SK-BR-3 cell growth inhibitors, pilot screen, 24 h, human (AID 572).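 Note: compound exposure lasted between 18 and 24 h rather than exactly 24 h; 100% = carrier-treated control wells.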 The conditions noted are these: SK-BR-3 viability, CellTiter-Glo luminescence, at 10 µM, stronger effect = lower value. For orientation: ATP-based viability assays read luminescence as a measure of living cells.
Assay [4] in a line: HUVEC growth inhibition – cell-based, human, primary screen (AID 575;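 active = viability at or below 30% in both replicate assays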;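 note: 100% = median of untreated cell wells with 0.1% DMSO on each plate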). To be noted: HUVEC proliferation, CellTiter-Glo luminescence, 72 h; at 10 µM; stronger effect = lower value. Summed up:
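Timing: 72 h treatment at 37 °C; material: HUVEC primary cells; technique: CellTiter-Glo luminescence measuring cellular ATP; controls: vehicle and MePR control wells; measure: percent of median DMSO-control luminescence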

The nature of assay [5]: growth inhibitors of H69AR lung tumor, primary screen, human, duplicate replicates (AID 580;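 active = viability at or under a set limit in both replicates, limit being median viability minus 3 SD, cut at about 48% in these data, passing the limit was not always enough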;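 note: 100% = mean luminescence of untreated wells and 0% = no signal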). The conditions noted are these: H69AR lung tumor cells viability, ATP luminescence, 72 h; at 10 µM; stronger effect = lower value.
A short description of assay [6]: reversal of MRP1-mediated doxorubicin resistance, pilot screen, H69AR cells, doxorubicin co-treatment (AID 601;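 active = viability loss from added drug above about 55%, and viability with drug at most 40%, in both replicates, limit read from the data, passing the limit was not always enough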). To be noted: CellTiter-Glo, 72 h, at 10 µM; for differential viability (reversal): stronger effect = higher value.
A short description of assay [7]: 384-well plate pilot, post-Golgi transport modulator project, inhibition of yeast transport mutant growth (AID 636; in the data active = inhibition above about 31%). To be noted: absorbance 615 nm, about 18 h, stronger effect = higher value.
The nature of assay [8]: growth suppression of yeast trafficking mutant, preliminary HTS, modulators of trafficking downstream of Golgi apparatus project, 1536-format plate, OD 615 nm (AID 637; in the data active = inhibition above about 30%). To be noted: yeast transport mutant growth, absorbance 615 nm, 18 h; stronger effect = higher value.
Where [9] appears, read: H69AR cells + 2 uM doxorubicin, measured here: viability with 2 uM doxorubicin, stronger effect = lower value.
The mark [10] stands for this setting: H69AR cells, compound alone cytotoxicity.

Sequence of Receptor tyrosine-protein kinase erbB-2 (Homo sapiens) (P04626 whole entry, looked up): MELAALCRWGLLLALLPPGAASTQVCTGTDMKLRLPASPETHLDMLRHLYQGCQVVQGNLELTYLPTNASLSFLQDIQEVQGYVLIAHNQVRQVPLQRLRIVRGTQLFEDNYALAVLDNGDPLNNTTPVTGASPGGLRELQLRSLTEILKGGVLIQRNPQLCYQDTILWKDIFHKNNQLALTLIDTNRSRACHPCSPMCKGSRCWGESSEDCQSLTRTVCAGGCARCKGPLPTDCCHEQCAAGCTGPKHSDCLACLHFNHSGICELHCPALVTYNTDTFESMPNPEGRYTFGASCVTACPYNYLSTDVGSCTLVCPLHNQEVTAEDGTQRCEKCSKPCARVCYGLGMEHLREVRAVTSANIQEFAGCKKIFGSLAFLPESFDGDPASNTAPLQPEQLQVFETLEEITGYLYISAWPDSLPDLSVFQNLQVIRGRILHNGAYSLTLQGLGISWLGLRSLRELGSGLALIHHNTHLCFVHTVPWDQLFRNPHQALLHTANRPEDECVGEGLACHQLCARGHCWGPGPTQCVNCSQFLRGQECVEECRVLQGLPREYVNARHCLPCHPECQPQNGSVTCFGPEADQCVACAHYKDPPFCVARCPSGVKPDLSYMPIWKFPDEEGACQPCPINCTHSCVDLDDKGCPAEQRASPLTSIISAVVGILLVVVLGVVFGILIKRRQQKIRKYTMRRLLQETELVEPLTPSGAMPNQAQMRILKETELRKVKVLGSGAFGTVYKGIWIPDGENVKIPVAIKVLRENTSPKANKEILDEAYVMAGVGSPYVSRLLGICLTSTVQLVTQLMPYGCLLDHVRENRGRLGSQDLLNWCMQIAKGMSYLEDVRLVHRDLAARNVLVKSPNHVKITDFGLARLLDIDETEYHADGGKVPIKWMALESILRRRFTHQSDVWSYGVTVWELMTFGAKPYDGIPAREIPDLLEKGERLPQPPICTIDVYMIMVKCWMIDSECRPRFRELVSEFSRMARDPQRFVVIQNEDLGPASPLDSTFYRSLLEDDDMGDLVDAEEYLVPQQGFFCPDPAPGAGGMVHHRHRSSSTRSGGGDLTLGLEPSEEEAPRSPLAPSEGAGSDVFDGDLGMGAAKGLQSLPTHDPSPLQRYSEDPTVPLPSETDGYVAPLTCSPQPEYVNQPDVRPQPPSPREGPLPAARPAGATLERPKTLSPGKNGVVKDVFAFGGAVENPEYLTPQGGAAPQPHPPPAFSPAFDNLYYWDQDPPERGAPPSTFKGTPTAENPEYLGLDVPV

Regarding `Cc1ccc(S(=O)(=O)Cc2ccc(C(=O)NCc3ccc4c(c3)OCO4)o2)cc1`, the viability in assay [1] was 98%; in assay [3], 98% (inactive); in assay [4], 84.7% (inactive); in assay [5], 94.1% (inactive); in assay [6] (setting [9]) it was 87.3%; in assay [6] (setting [10]) it was 94.1%. Further, the Her2 level in assay [2] was 84% (inactive). Also, the differential viability (reversal) in assay [6] (H69AR cells + 2 uM doxorubicin) is 6.79% (inactive). The inhibition in assay [7] is -3.29% (inactive); in assay [8], -4.76% (inactive).
Turning to `O=C(Cn1cnc2ccccc2c1=O)NCCC(=O)N1CCN(c2ccccc2)CC1`, the viability in assay [1] was 90.5%; in assay [3] it was 90.5% (inactive); in assay [4], 99.6% (inactive); in assay [5] it was 92% (inactive); in assay [6] (setting [9]), 83.5%; in assay [6] (setting [10]), 92%. In assay [2], the Her2 level is 83.5% (inactive). Also, the differential viability (reversal) in assay [6] (H69AR cells + 2 uM doxorubicin) was 8.53% (inactive). Besides, the inhibition is -3.25% (inactive) in assay [7] and -0.98% (inactive) in assay [8].
For the compound `Cc1cc(Cl)cc2c1NC(=O)[C@]21[C@@H]2C(=O)N(Cc3ccccc3)C(=O)[C@@H]2[C@@H]2CCCN21`, the viability in assay [1] is 100%; in assay [3], 100% (inactive); in assay [4], 78% (inactive); in assay [5] it was 78.1% (inactive); in assay [6] (setting [9]) it was 80.9%; in assay [6] (setting [10]) it was 78.1%. In addition, the Her2 level in assay [2] is 81% (inactive). The differential viability (reversal) in assay [6] (H69AR cells + 2 uM doxorubicin) is -2.8% (inactive). Besides, the results for the inhibition in assay [7] and in assay [8] were -3.77% (inactive) and 4.29% (inactive), respectively.
`Cc1nnc(SCC(=O)Nc2ccc(Br)cn2)[nH]c1=O`: the viability is 118% in assay [1]; 118% (inactive) in assay [3]; 98.7% (inactive) in assay [4]; 98.3% (inactive) in assay [5]; 93.6% in assay [6] (setting [9]); 98.3% in assay [6] (setting [10]). Besides, in assay [2], the Her2 level was 85% (inactive). The differential viability (reversal) in assay [6] (H69AR cells + 2 uM doxorubicin) was 4.71% (inactive). For the same compound, the inhibition was 1.84% (inactive) in assay [7] and 8.17% (inactive) in assay [8].
Regarding `COc1ccccc1-c1nnc(SCc2ccccn2)n1C`, the viability was 94% in assay [1]; 94% (inactive) in assay [3]; 113% (inactive) in assay [4]; 80.6% (inactive) in assay [5]; 91.4% in assay [6] (setting [9]); 80.6% in assay [6] (setting [10]). Moreover, the Her2 level in assay [2] was 107% (inactive). Further, the differential viability (reversal) in assay [6] (H69AR cells + 2 uM doxorubicin) is -10.8% (inactive). Further, the inhibition was 7.53% (inactive) in assay [7] and 9.37% (inactive) in assay [8].
`CC(NC(=O)OC(C)(C)C)C(=O)N1CCCC1C(=O)NC(Cc1ccccc1)C(N)=O` (stereo not drawn) (Boc-Ala-Pro-Phe-NH2; configuration not given here): the viability was 105% in assay [1]; 105% (inactive) in assay [3]; 95.6% (inactive) in assay [4]; 101% (inactive) in assay [5]; 97.1% in assay [6] (setting [9]); 101% in assay [6] (setting [10]). Further, in assay [2], the Her2 level is 94% (inactive). Also, the differential viability (reversal) in assay [6] (H69AR cells + 2 uM doxorubicin) was 4.26% (inactive). The figures for the inhibition in assay [7] and in assay [8] were -1.73% (inactive) and 4.68% (inactive), respectively.
Regarding `CCN1C(=O)OC2(CCCCC2)C1(C)O` (stereo not given), the viability in assay [1] is 107%; in assay [3], 107% (inactive); in assay [4], 101% (inactive); in assay [5], 105% (inactive); in assay [6] (setting [9]), 94.1%; in assay [6] (setting [10]) it was 105%. Also, in assay [2], the Her2 level is 93.5% (inactive). The differential viability (reversal) in assay [6] (H69AR cells + 2 uM doxorubicin) was 11.4% (inactive). The inhibition in assay [7] was 0.13% (inactive); in assay [8] it was -7.27% (inactive).
Turning to `CCOc1ccc(N(CC(=O)NC2CCCC2)S(=O)(=O)c2c(C)[nH]c(=O)[nH]c2=O)cc1`, the viability in assay [1] is 87%; in assay [3], 87% (inactive); in assay [4] it was 96.4% (inactive); in assay [5], 101% (inactive); in assay [6] (setting [9]), 83.4%; in assay [6] (setting [10]), 101%. Besides, in assay [2], the Her2 level was 104% (inactive). For the same compound, the differential viability (reversal) in assay [6] (H69AR cells + 2 uM doxorubicin) is 17.2% (inactive). For the same compound, the inhibition in assay [7] was 0.4% (inactive); in assay [8] it was -3.28% (inactive).
On to `O=C(NCc1cccnc1)c1ccc2c(c1)OCO2`, for which the viability is 74% in assay [1]; 74% (inactive) in assay [3]; 105% (inactive) in assay [4]; 89.7% (inactive) in assay [5]; 107% in assay [6] (setting [9]); 89.7% in assay [6] (setting [10]). Moreover, the Her2 level in assay [2] is 102% (inactive). In addition, in assay [6] (H69AR cells + 2 uM doxorubicin), the differential viability (reversal) was -16.9% (inactive). The inhibition in assay [7] is -1.35% (inactive); in assay [8], -9.18% (inactive).
Take `c1ccc2c(c1)[nH]c1c(N3CCC4(CC3)OCCO4)ncnc12`: the viability in assay [1] is 96.5%; in assay [3], 96.5% (inactive); in assay [4], 65.2% (inactive); in assay [5] it was 92.2% (inactive); in assay [6] (setting [9]) it was 86.7%; in assay [6] (setting [10]), 92.2%. In assay [2], the Her2 level was 77% (inactive). Moreover, the differential viability (reversal) in assay [6] (H69AR cells + 2 uM doxorubicin) is 5.46% (inactive). Further, the inhibition in assay [7] and in assay [8] was -3.87% (inactive) each time.
Turning to `COc1ccc(N2CCN(C(=O)COc3ccc4ccccc4c3)CC2)cc1`, the viability in assay [1] is 77.5%; in assay [3], 77.5% (inactive); in assay [4], 84.8% (inactive); in assay [5] it was 108% (inactive); in assay [6] (setting [9]), 90.8%; in assay [6] (setting [10]) it was 108%. Besides, in assay [2], the Her2 level is 86.5% (inactive). Moreover, in assay [6] (H69AR cells + 2 uM doxorubicin), the differential viability (reversal) is 17.1% (inactive). In addition, the values for the inhibition in assay [7] and in assay [8] were -6.35% (inactive) and 3.11% (inactive), respectively.
For `COc1ccc(-c2c(C(F)(F)F)oc3c(CN4CCN(C)CC4)c(O)ccc3c2=O)cc1`, the viability in assay [1] is 84.5%; in assay [3] it was 84.5% (inactive); in assay [4] it was 87.9% (inactive); in assay [5], 102% (inactive); in assay [6] (setting [9]), 103%; in assay [6] (setting [10]), 102%. For the same compound, the Her2 level in assay [2] was 108% (inactive). For the same compound, the differential viability (reversal) in assay [6] (H69AR cells + 2 uM doxorubicin) is -1.1% (inactive). Also, the inhibition in assay [7] is -2.67% (inactive); in assay [8], -6.03% (inactive).
Take `COCCSc1ccccc1C(=O)Nc1cc(C)on1`: the viability in assay [1] was 91%; in assay [3], 91% (inactive); in assay [4], 95.4% (inactive); in assay [5] it was 94.5% (inactive); in assay [6] (setting [9]), 89.8%; in assay [6] (setting [10]), 94.5%. Further, the Her2 level in assay [2] was 90% (inactive). Further, the differential viability (reversal) in assay [6] (H69AR cells + 2 uM doxorubicin) was 4.69% (inactive). Besides, the inhibition was 0.39% (inactive) in assay [7] and -2.74% (inactive) in assay [8].
Take `CN(C(=O)CSc1nc2c(c(=O)[nH]1)CCCC2)C1CCCCC1`: the viability in assay [1] is 95%; in assay [3], 95% (inactive); in assay [4] it was 77.1% (inactive); in assay [5] it was 93.3% (inactive); in assay [6] (setting [9]) it was 92.2%; in assay [6] (setting [10]), 93.3%. Also, the Her2 level in assay [2] is 105% (inactive). In assay [6] (H69AR cells + 2 uM doxorubicin), the differential viability (reversal) was 1.09% (inactive). Moreover, the results for the inhibition in assay [7] and in assay [8] were -1.97% (inactive) and -8.89% (inactive), respectively.
For `COc1ccc(CNC(=O)c2cc(-c3ccc(OC)c(OC)c3)on2)cc1`, the viability is 116% in assay [1]; 116% (inactive) in assay [3]; 118% (inactive) in assay [4]; 94.4% (inactive) in assay [5]; 85.6% in assay [6] (setting [9]); 94.4% in assay [6] (setting [10]). For the same compound, in assay [2], the Her2 level is 88.5% (inactive). Further, the differential viability (reversal) in assay [6] (H69AR cells + 2 uM doxorubicin) was 8.78% (inactive). The inhibition was -5.95% (inactive) in assay [7] and -3.83% (inactive) in assay [8].

By viability is commonly meant a read-out of living cells in per cent, often relative to untreated cells. What is called inhibition is the change of the read-out against control, counted positive when it falls.
